Results from different studies.
Compare with care: the assays were run in different laboratories.
Target: Casein kinase I isoform epsilon (CSNK1E, Homo sapiens, UniProt P49674)

SMILES	observed	action	technique	tested at	quantity	result
CO[C@@H]1[C@H](N(C)C(=O)c2ccccc2)C[C@H]2O[C@]1(C)n1c3ccccc3c3c4c(c5c6ccccc6n2c5c31)C(=O)NC4	enzyme activity	inhibitor		1 µM	inhibition	0%
CN1CCN(C(=O)c2ccc(NC(=O)Nc3ccc(N(C)c4ccnc(Nc5ccc(CS(C)(=O)=O)cc5)n4)cc3)cc2)CC1	binding		competition with immobilised ligand	1 µM	remaining binding	75%
CCCCC(=O)Nc1ccc(-c2ccc3ncn(CCC)c(=O)c3c2)cn1	binding		competition with immobilised ligand	0.5 µM	remaining binding	82%
C#Cc1cc(-c2cc(Nc3nc(N[C@@H](C)c4ccc(F)cn4)ncc3Cl)n[nH]2)ccc1C=O	enzyme activity	inhibitor		0.2 µM	inhibition	4.66%
Cc1ccc(NC(=O)c2ccnc(C(F)(F)F)c2)cc1-c1cc(OCCO)nc(N2CCOCC2)c1	binding		competition with immobilised ligand	1 µM	remaining binding	100%
CC(=O)ON=C1C=CC(=C(C#N)c2ccccc2)C=C1	enzyme activity	inhibitor	ADP detection	20 µM	activity vs control	60%
C1=C/COCc2cc(ccc2OCCN2CCCC2)Nc2nccc(n2)-c2cccc(c2)COC/1	binding			0.1 µM	remaining binding	99%
C=CC(=O)N1CCC[C@@H](n2nc(-c3ccc(Oc4ccccc4)cc3)c3c(N)ncnc32)C1	enzyme activity	inhibitor		1 µM	inhibition	65%
